Data as given in ChEMBL document CHEMBL3124880, “4-(3-Chloro-5-(trifluoromethyl)pyridin-2-yl)-N-(4-methoxypyridin-2-yl)piperazine-1-carbothioamide (ML267), a potent inhibitor of bacterial phosphopantetheinyl transferase that attenuates secondary metabolism and thwarts bacterial growth” (J Med Chem, 2014).
Values after ≈ are worked out from the molar mass of the structure shown. Active and inactive are the calls of the source.

Key:
[1] = Mean residence time required for 63.2% elimination of drug in CD-1 mouse at 3 mg/kg, iv; type: ADME, organism-based; parameters: dose 3 mg/kg, route intravenous; conditions: in vivo
Outline: (§1)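 Male CD1 mice, 6–8 weeks old, given 3 mg/kg iv as a solution in 5% DMSO/10% Solutol in water. Plasma sampled at eight time points over 24 h, in triplicate; MRT defined as time to eliminate 63.2% of the iv dose.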

[2] = Cmax in CD-1 mouse at 30 mg/kg, ip; type: ADME, organism-based; parameters: dose 30 mg/kg, route intraperitoneal; conditions: in vivo
Outline: (§2)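 Male CD1 mice, 6–8 weeks old. Dosed iv at 3 mg/kg or ip at 30 mg/kg as a solution in 5% DMSO/10% Solutol in water. Plasma sampled in triplicate at eight time points over 24 h.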

Bacillus subtilis [3] = test: Antibacterial activity against Bacillus subtilis 168 assessed as growth inhibition after 16 to 20 hrs by resazurin dye-based assay; type: functional; conditions: subsp. subtilis str. 168
Outline: (§3)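 Broth microdilution. Test article from 1 μL DMSO in 50 μL cation-adjusted Mueller Hinton II (bacteria) or RPMI 1640 (fungi), plus ~1×10^3 cfu inoculum in the same medium. Incubated 16–20 h at 30–37 °C (48 h for fungi). MIC scored visually as the first well without growth; resazurin added for imaging.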

Escherichia coli [4] = test: Antibacterial activity against Escherichia coli BW25113 assessed as growth inhibition at 0.8 to 100 ug/mL after 16 to 20 hrs by resazurin dye-based assay; type: functional; outline: as §3
[5] = Cmax in CD-1 mouse at 3 mg/kg, iv; type: ADME, organism-based; parameters: dose 3 mg/kg, route intravenous; conditions: in vivo; outline: as §2
[6] = Chemical stability of the compound in aqueous media at pH 2 to 9 at room temperature measured over 5 hrs by LC/MS analysis; type: physicochemical; conditions: buffer, pH 2, 5 h
Outline: (§4)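 Compound held in aqueous media over pH 2–9 and in PBS and HEPES buffers, then monitored for degradation.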

[7] = Permeability of the compound by PAMPA; type: physicochemical
Bacillus subtilis [8] = test: Antibacterial activity against Bacillus subtilis OKB105 assessed as inhibition of surfactin production at 1.1 ug/mL after 28 hrs by LC-MS analysis relative to vehicle-treated control; type: functional; conditions: OKB105, 28 h
Outline: (§5)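 B. subtilis OKB105 cultures grown with sublethal compound concentrations. Culture growth and surfactin titer measured periodically over 28 h; titer expressed relative to vehicle control.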

Bacillus subtilis [9] = test: Antibacterial activity against Bacillus subtilis HM489 assessed as cellular ATP content after 5 hrs by BacTiter-Glo assay; type: functional, organism-based; conditions: HM489, 5 h
Bacillus subtilis [10] = test: Antibacterial activity against Bacillus subtilis HM489 assessed as growth inhibition at 1.7 ug/mL after 16 to 20 hrs by resazurin dye-based assay; type: functional, organism-based; outline: as §3
Staphylococcus aureus [11] = test: Antibacterial activity against community-acquired methicillin-resistant Staphylococcus aureus BAA-1717 assessed as growth inhibition at 0.8 to 100 ug/mL after 16 to 20 hrs by resazurin dye-based assay; type: functional, organism-based
Outline: (§6)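 Broth microdilution. Inoculum from overnight liquid cultures or 2-day colonies, ~1 × 10^3 cfu per well. Compound in DMSO added to cation-adjusted Mueller Hinton II broth (bacteria) or RPMI 1640 (fungi). Incubated at 30–37 °C for 16–20 h, or 48 h for fungi.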

Liver microsome = test: Half life in rat liver microsomes in presence of NADPH; type: ADME
Outline: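 Liver microsomes from mouse or rat incubated with compound in the presence of NADPH. Mouse assay done at Pharmaron.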

Staphylococcus aureus [12] = test: Antibacterial activity against Staphylococcus aureus BK2395 isolated from kidney of 30 mg/kg, ip compound-treated Swiss Webster mouse septicemia model assessed as growth inhibition; type: functional, organism-based; parameters: dose 30 mg/kg
Outline: (§7)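 Bacteria harvested from the kidneys of septic mice treated with vehicle or compound, five isolates taken per crude sample. MICs measured in parallel with the parental USA500 strain.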

Candida albicans = test: Antifungal activity against fluconazole-resistant Candida albicans ATCC 96901 assessed as growth inhibition at 0.8 to 100 ug/mL after 48 hrs by resazurin dye-based assay; type: functional, organism-based; outline: as §6
[13] = Chemical stability of the compound in PBS buffer at room temperature measured over 48 hrs by LC/MS analysis; type: physicochemical; outline: as §4
[14] = Volume of distribution in CD-1 mouse at 3 mg/kg, iv; type: ADME, organism-based; parameters: dose 3 mg/kg, route intravenous; conditions: in vivo; outline: as §1
Mus musculus = test: Toxicity in CD-1 mouse at 30 mg/kg, ip measured over 24 hrs; type: organism-based; parameters: dose 30 mg/kg, route intraperitoneal; conditions: in vivo
Outline: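 Male CD1 mice, 6–8 weeks old, given 30 mg/kg ip in 5% DMSO/10% Solutol/water. Clinical observations recorded over 24 h.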

[15] = Metabolic stability in mouse plasma at 2 hrs; type: ADME, cell-free; conditions: read-out: Stability
Outline: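 Compound incubated in mouse plasma; stability measured at 2 h (Pharmaron).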

[16] = AUC (infinity) in CD-1 mouse at 30 mg/kg, ip; type: ADME, organism-based; parameters: time infinity, dose 30 mg/kg, route intraperitoneal; conditions: plasma; outline: as §2
Bacillus subtilis [17] = test: Antibacterial activity against Bacillus subtilis OKB105 assessed as inhibition of surfactin production at 0.53 ug/mL after 28 hrs by LC-MS analysis relative to vehicle-treated control; type: functional; conditions: OKB105, 28 h; outline: as §5
Escherichia coli [18] = test: Antibacterial activity against Escherichia coli JW0451 containing lesion in acrB locus assessed as growth inhibition at 12.5 ug/mL after 16 to 20 hrs by broth dilution method; type: functional, organism-based
Outline: (§8)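 E. coli BW25113 (wild type) and JW0451 (ΔacrB) tested by broth dilution in cation-adjusted Mueller Hinton II, ~1×10^3 cfu, 16–20 h. Growth shown with resazurin. Checkerboard combination with the efflux inhibitor PAβN in the wild type.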

Bacillus subtilis [19] = test: Antibacterial activity against Bacillus subtilis OKB105 assessed as growth inhibition at 1.7 ug/mL after 16 to 20 hrs by resazurin dye-based assay; type: functional, organism-based
[20] = Protein binding in plasma (unknown origin) by equilibrium dialysis; type: ADME, cell-free
CYP2D6 = CYP2D6 (Homo sapiens, UniProt P10635); test: Inhibition of CYP2D6 (unknown origin) using dextromethorphan as substrate at 3 uM relative to control; type: ADME; conditions: probe dextromethorphan
Sequence of CYP2D6 (P10635 whole entry): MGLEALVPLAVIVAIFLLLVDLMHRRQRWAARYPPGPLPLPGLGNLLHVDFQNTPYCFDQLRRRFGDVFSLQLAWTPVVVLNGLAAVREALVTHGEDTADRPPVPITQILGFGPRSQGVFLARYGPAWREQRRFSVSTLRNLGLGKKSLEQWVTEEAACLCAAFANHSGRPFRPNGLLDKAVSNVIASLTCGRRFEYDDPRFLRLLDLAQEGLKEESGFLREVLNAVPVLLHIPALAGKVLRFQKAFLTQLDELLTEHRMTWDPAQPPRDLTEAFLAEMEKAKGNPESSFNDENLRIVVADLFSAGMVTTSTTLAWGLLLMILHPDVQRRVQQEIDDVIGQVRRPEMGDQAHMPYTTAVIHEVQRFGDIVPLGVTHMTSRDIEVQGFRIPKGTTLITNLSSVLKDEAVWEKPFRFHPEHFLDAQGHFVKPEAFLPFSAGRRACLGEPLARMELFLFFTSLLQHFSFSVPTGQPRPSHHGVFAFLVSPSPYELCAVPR
Outline: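 Compound at 3 μM co-incubated with CYP substrates: dextromethorphan for 2D6, 6β-hydroxytestosterone for 3A4. Percent inhibition reported; done at Pharmaron.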

[21] = Clearance in CD-1 mouse at 3 mg/kg, iv; type: ADME, organism-based; parameters: dose 3 mg/kg, route intravenous; conditions: in vivo; outline: as §2
Staphylococcus aureus [22] = test: Antibacterial activity against community-acquired methicillin-resistant Staphylococcus aureus USA500 assessed as growth inhibition at 0.8 to 100 ug/mL after 16 to 20 hrs by resazurin dye-based assay; type: functional, organism-based; outline: as §6
Escherichia coli [23] = test: Antibacterial activity against wild type Escherichia coli BW25113 assessed as growth inhibition at 1.8 to 250 ug/mL after 16 to 20 hrs by broth dilution method; type: functional; outline: as §8
Bacillus subtilis [24] = test: Antibacterial activity against Bacillus subtilis 168 assessed as disruption of cell membrane integrity at 10 times MIC after 15 mins by Syto9/propidium iodide staining-based BacLight LIVE/DEAD microscopic analysis; type: functional, organism-based; conditions: subsp. subtilis str. 168
Staphylococcus aureus [25] = test: Antibacterial activity against Staphylococcus aureus isolated from kidney of 30 mg/kg, ip compound-treated Swiss Webster mouse septicemia model assessed as growth inhibition; type: functional, organism-based; parameters: dose 30 mg/kg; outline: as §7
[26] = Metabolic stability in mouse liver microsomes measured over 1 hr in absence of NADPH; type: ADME, Microsome
Outline: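 Mouse liver microsomes incubated with compound without NADPH over 1 h.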

[27] = AUC (infinity) in CD-1 mouse at 3 mg/kg, iv; type: ADME, organism-based; parameters: time infinity, dose 3 mg/kg, route intravenous; conditions: plasma; outline: as §2
Staphylococcus aureus [28] = test: Antibacterial activity against methicillin-sensitive Staphylococcus aureus ATCC 6538 assessed as growth inhibition at 0.8 to 100 ug/mL after 16 to 20 hrs by resazurin dye-based assay; type: functional, organism-based; outline: as §3

Q: Which MRT [1] does the source give for `COc1ccnc(NC(=S)N2CCN(c3ncc(C(F)(F)F)cc3Cl)CC2)c1` here?
A: Its MRT is 3.4 h.

Q: What about the Cmax [2] of the same compound?
A: The Cmax was 17600 ng/mL.

Q: And the MIC (Bacillus subtilis [3])?
A: Its MIC is 2 µg/mL (≈ 4.63 µM).

Q: What about the “growth inhibition (GI)” value (Escherichia coli [4]) of the same compound?
A: Its value is “inactive”.

Q: What about the Cmax [5] of the same compound?
A: The Cmax was 4110 ng/mL.

Q: What about the Stability [6] of the same compound?
A: Its Stability is “Stable”.

Q: And the permeability [7]?
A: Its permeability is 1120 ×10⁻⁶ cm/s.

Q: What about the inhibition at 1.1 µg/mL (Bacillus subtilis [8]) of the same compound?
A: Its inhibition at 1.1 µg/mL is 41%.

Q: And the IC50 (Bacillus subtilis [9])?
A: Its IC50 is 9.3 µM.

Q: And the “growth inhibition (GI)” value (Bacillus subtilis [10])?
A: Its value is “Active”.

Q: And the “growth inhibition (GI)” value (Staphylococcus aureus [11])?
A: The value was “Active”.

Q: What about the t1/2 (Liver microsome) of the same compound?
A: Its t1/2 is greater than 30 min.

Q: What about the “growth inhibition (GI)” value (Staphylococcus aureus [12]) of the same compound?
A: Its value is “Active”.

Q: And the “growth inhibition (GI)” value (Candida albicans)?
A: Its value is “inactive”.

Q: What about the Stability [13] of the same compound?
A: The Stability was “Stable”.

Q: And the Vd [14]?
A: Its Vd is 1.5 L/kg.

Q: And the Activity (Mus musculus)?
A: The Activity was “Non-toxic”.

Q: And the remaining at 2 h [15]?
A: The remaining at 2 h was 100%.

Q: And the AUC(0-inf) [16]?
A: The AUC(0-inf) was 68900 ng·h/mL.

Q: What about the inhibition at 0.53 µg/mL (Bacillus subtilis [17]) of the same compound?
A: The inhibition at 0.53 µg/mL was 33%.

Q: And the “growth inhibition (GI)” value (Escherichia coli [18])?
A: The value was “Active”.

Q: And the “growth inhibition (GI)” value (Bacillus subtilis [19])?
A: Its value is “Active”.

Q: What about the PPB [20] of the same compound?
A: The PPB was 98.6%.

Q: And the inhibition at 3 µM (CYP2D6)?
A: The inhibition at 3 µM was 25%.

Q: What about the clearance [21] of the same compound?
A: The clearance was 7.2 mL/min/kg.

Q: What about the “growth inhibition (GI)” value (Staphylococcus aureus [22]) of the same compound?
A: Its value is “Active”.

Q: And the “growth inhibition (GI)” value (Escherichia coli [23])?
A: Its value is “inactive”.

Q: And the Activity (Bacillus subtilis [24])?
A: The Activity was “inactive”.

Q: What about the “growth inhibition (GI)” value (Staphylococcus aureus [25]) of the same compound?
A: The value was “Active”.

Q: What about the Stability [26] of the same compound?
A: Its Stability is “Stable”.

Q: And the AUC(0-inf) [27]?
A: Its AUC(0-inf) is 6980 ng·h/mL.

Q: What about the “growth inhibition (GI)” value (Staphylococcus aureus [28]) of the same compound?
A: The value was “Active”.
